Test results from ChEMBL document CHEMBL1944546, “Structure-activity relationships of novel alkylides: 3-O-arylalkyl clarithromycin derivatives with improved antibacterial activities” (2012).
≈ marks a conversion by molar mass, not a printed value.

How the values were obtained:
[1] = test system: Staphylococcus epidermidis; experiment: Antibacterial activity against methicillin-susceptible, inducible MLS-resistant Staphylococcus epidermidis E1 by broth microdilution method; assay type: functional
Summary of the method: (§1)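 MIC by broth microdilution following CLSI (2010) recommendations, using clinical isolates identified by 16S rDNA sequencing and labelled by genotype and phenotype. S. aureus ATCC 29213 and S. pneumoniae ATCC 49619 were run as control strains, and azithromycin, clarithromycin and 3-OH-clarithromycin were tested as reference agents.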

[2] = test system: Staphylococcus aureus; experiment: Antibacterial activity against erythromycin-susceptible Staphylococcus aureus ATCC 29213 by broth microdilution method; assay type: functional
Summary of the method: (§2)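 MIC read by broth microdilution following CLSI (2010) guidance. The clinical isolates were identified by 16S rDNA sequencing and labelled by genotype and phenotype. S. aureus ATCC 29213 and S. pneumoniae ATCC 49619 were the control strains. Azithromycin, clarithromycin and 3-OH-clarithromycin were run as reference compounds.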

[3] = test system: Staphylococcus haemolyticus; experiment: Antibacterial activity against methicillin-resistant, coagulase-negative, constitutive MLS-resistant Staphylococcus haemolyticus PU 19 by broth microdilution method; assay type: functional; summary of the method: as §1
[4] = test system: Staphylococcus epidermidis; experiment: Antibacterial activity against methicillin-resistant, constitutive MLS-resistant Staphylococcus epidermidis E2 by broth microdilution method; assay type: functional; summary of the method: as §1
[5] = test system: Streptococcus pneumoniae; experiment: Antibacterial activity against penicillin-, constitutive MLS-resistant Streptococcus pneumoniae PU 11 by broth microdilution method; assay type: functional; summary of the method: as §1
[6] = test system: Staphylococcus aureus; experiment: Antibacterial activity against methicillin-susceptible, inducible MLS-resistant Staphylococcus aureus PU 64 by broth microdilution method; assay type: functional; summary of the method: as §1
[7] = test system: Streptococcus pneumoniae; experiment: Antibacterial activity against efflux,penicillin-susceptible Streptococcus pneumoniae PU 09 by broth microdilution method; assay type: functional; summary of the method: as §2
[8] = test system: Staphylococcus aureus; experiment: Antibacterial activity against methicillin-, constitutive MLS-resistant […] by broth microdilution method; assay type: functional; summary of the method: as §1
[9] = test system: Streptococcus pneumoniae; experiment: Antibacterial activity against penicillin-susceptible, constitutive MLS-resistant Streptococcus pneumoniae PU 27 by broth microdilution method; assay type: functional; summary of the method: as §1
[10] = test system: Staphylococcus aureus; experiment: Antibacterial activity against methicillin-, inducible MLS-resistant Staphylococcus aureus PU 32 by broth microdilution method
[11] = test system: Streptococcus pyogenes; experiment: Antibacterial activity against erythromycin-susceptible Streptococcus pyogenes A 3 by broth microdilution method; assay type: functional; summary of the method: as §2
[12] = test system: Streptococcus pneumoniae; experiment: Antibacterial activity against erythromycin-susceptible Streptococcus pneumoniae ATCC 49619 by broth microdilution method; assay type: functional; summary of the method: as §2
[13] = test system: Streptococcus dysgalactiae; experiment: Antibacterial activity against efflux, erythromycin-resistant Streptococcus dysgalactiae A 1 by broth microdilution method; assay type: functional; summary of the method: as §1
[14] = test system: Streptococcus pyogenes; experiment: Antibacterial activity against constitutive MLS-resistant Streptococcus pyogenes A 2 by broth microdilution method; assay type: functional; summary of the method: as §1
[15] = test system: Staphylococcus hominis; experiment: Antibacterial activity against methicillin-resistant, coagulase-negative, inducible MLS-resistant Staphylococcus hominis E3 by broth microdilution method; assay type: functional; summary of the method: as §1

Row | SMILES | MIC [1] | MIC [2] | MIC [3] | MIC [4] | MIC [5] | MIC [6] | MIC [7] | MIC [8] | MIC [9] | MIC [10] | MIC [11] | MIC [12] | MIC [13] | MIC [14] | MIC [15]
1 | CC[C@H]1OC(=O)[C@H](C)[C@@H](OCCCc2cncnc2)[C@H](C)[C@@H](O[C@@H]2O[C@H](C)C[C@H](N(C)C)[C@H]2O)[C@](C)(OC)C[C@@H](C)/C(=N\OCc2ccccc2Cl)[C@H](C)[C@H]2OC(=O)O[C@@]21C | > 256 µg/mL | 16 µg/mL (≈ 18.3 µM) | > 256 µg/mL | > 256 µg/mL | > 256 µg/mL | > 256 µg/mL | 2 µg/mL (≈ 2.28 µM) | > 256 µg/mL | 32 µg/mL (≈ 36.6 µM) | 16 µg/mL (≈ 18.3 µM) | 1 µg/mL (≈ 1.14 µM) | 1 µg/mL (≈ 1.14 µM) | 4 µg/mL (≈ 4.57 µM) | 32 µg/mL (≈ 36.6 µM) | > 256 µg/mL
2 | CC[C@H]1OC(=O)[C@H](C)[C@@H](O/C=C\Cc2cncnc2)[C@H](C)[C@@H](O[C@@H]2O[C@H](C)C[C@H](N(C)C)[C@H]2O)[C@](C)(OC)C[C@@H](C)/C(=N\OCc2ccccc2)[C@H](C)[C@H]2OC(=O)O[C@@]21C |  | 2 µg/mL (≈ 2.38 µM) | 64 µg/mL (≈ 76.3 µM) |  | 32 µg/mL (≈ 38.1 µM) |  | 1 µg/mL (≈ 1.19 µM) |  | 16 µg/mL (≈ 19.1 µM) | 1 µg/mL (≈ 1.19 µM) |  | 0.25 µg/mL (≈ 0.298 µM) |  |  | 
3 | C=CCO[C@H]1[C@H](C)[C@@H](O[C@@H]2O[C@H](C)C[C@H](N(C)C)[C@H]2O)[C@](C)(OC)C[C@@H](C)/C(=N\O)[C@H](C)[C@@H](O)[C@](C)(O)[C@@H](CC)OC(=O)[C@@H]1C |  | 256 µg/mL (≈ 397 µM) | > 256 µg/mL |  | > 256 µg/mL |  | 32 µg/mL (≈ 49.6 µM) |  | 128 µg/mL (≈ 198 µM) | 128 µg/mL (≈ 198 µM) |  | 16 µg/mL (≈ 24.8 µM) |  |  | 
4 | CC[C@H]1OC(=O)[C@H](C)[C@@H](O/C=C\Cc2cncnc2)[C@H](C)[C@@H](O[C@@H]2O[C@H](C)C[C@H](N(C)C)[C@H]2O)[C@](C)(OC)C[C@@H](C)/C(=N\O)[C@H](C)[C@@H](O)[C@]1(C)O |  | 0.064 µg/mL (≈ 0.0885 µM) | > 256 µg/mL |  | 128 µg/mL (≈ 177 µM) |  | 0.25 µg/mL (≈ 0.346 µM) |  | 16 µg/mL (≈ 22.1 µM) | 0.064 µg/mL (≈ 0.0885 µM) |  | 0.064 µg/mL (≈ 0.0885 µM) |  |  | 
5 | CC[C@H]1OC(=O)[C@H](C)[C@@H](OC/C=C/c2cncc3ccccc23)[C@H](C)[C@@H](O[C@@H]2O[C@H](C)C[C@H](N(C)C)[C@H]2O)[C@](C)(OC)C[C@@H](C)/C(=N\OCc2ccccc2Cl)[C@H](C)[C@H]2OC(=O)O[C@@]21C |  | 64 µg/mL (≈ 69.4 µM) | 128 µg/mL (≈ 139 µM) |  | 32 µg/mL (≈ 34.7 µM) |  | 16 µg/mL (≈ 17.3 µM) |  | 32 µg/mL (≈ 34.7 µM) | 256 µg/mL (≈ 277 µM) |  | 16 µg/mL (≈ 17.3 µM) |  |  | 
6 | C=CCO[C@H]1[C@H](C)[C@@H](O[C@@H]2O[C@H](C)C[C@H](N(C)C)[C@H]2O)[C@](C)(OC)C[C@@H](C)C(=O)[C@H](C)[C@@H](O)[C@](C)(O)[C@@H](CC)OC(=O)[C@@H]1C |  | > 256 µg/mL | > 256 µg/mL |  | > 256 µg/mL |  | 64 µg/mL (≈ 102 µM) |  | 128 µg/mL (≈ 203 µM) | 256 µg/mL (≈ 406 µM) |  | 32 µg/mL (≈ 50.8 µM) |  |  | 
7 | CC[C@H]1OC(=O)[C@H](C)[C@@H](OCCCc2cccnc2)[C@H](C)[C@@H](O[C@@H]2O[C@H](C)C[C@H](N(C)C)[C@H]2O)[C@](C)(OC)C[C@@H](C)/C(=N\OCc2ccccc2Cl)[C@H](C)[C@H]2OC(=O)O[C@@]21C | > 256 µg/mL | > 256 µg/mL | > 256 µg/mL | > 256 µg/mL | 64 µg/mL (≈ 73.2 µM) | > 256 µg/mL | 16 µg/mL (≈ 18.3 µM) | > 256 µg/mL | 32 µg/mL (≈ 36.6 µM) | > 256 µg/mL | 8 µg/mL (≈ 9.15 µM) | 8 µg/mL (≈ 9.15 µM) | 16 µg/mL (≈ 18.3 µM) | 32 µg/mL (≈ 36.6 µM) | > 256 µg/mL
8 | C=CCO[C@H]1[C@H](C)[C@@H](O[C@@H]2O[C@H](C)C[C@H](N(C)C)[C@H]2O)[C@](C)(OC)C[C@@H](C)C(=O)N[C@H](C)[C@@H](O)[C@](C)(O)[C@@H](CC)OC(=O)[C@@H]1C |  | > 256 µg/mL | > 256 µg/mL |  | > 256 µg/mL |  | > 256 µg/mL |  | > 256 µg/mL | > 256 µg/mL |  | > 256 µg/mL |  |  | 
9 | CC[C@H]1OC(=O)[C@H](C)[C@@H](OC/C=C/c2cncnc2)[C@H](C)[C@@H](O[C@@H]2O[C@H](C)C[C@H](N(C)C)[C@H]2O)[C@](C)(OC)C[C@@H](C)/C(=N\OCc2c(C)cc(C)cc2C)[C@H](C)[C@H]2OC(=O)O[C@@]21C | > 256 µg/mL | > 256 µg/mL | > 256 µg/mL | > 256 µg/mL | 64 µg/mL (≈ 72.6 µM) | > 256 µg/mL | 32 µg/mL (≈ 36.3 µM) | > 256 µg/mL | 64 µg/mL (≈ 72.6 µM) | > 256 µg/mL | 32 µg/mL (≈ 36.3 µM) | 16 µg/mL (≈ 18.2 µM) | 32 µg/mL (≈ 36.3 µM) | 32 µg/mL (≈ 36.3 µM) | > 256 µg/mL
